Each structure is given as a SMILES string.

The target in assay [1] is T1, Matrix metalloproteinase-9 (Homo sapiens, UniProt P14780). The assay is described as follows: Inhibition of human recombinant MMP9 catalytic domain incubated for 20 mins by fluorimetric assay. The procedure, abridged: (§1)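 Diluted recombinant MMP enzyme pre-incubated 20 min at room temperature with varied inhibitor concentrations in 50 mM Tris–HCl, 150 mM NaCl, 5 mM CaCl2, 0.05% Brij-35, pH 7.5; total assay volume 100 µl.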
T1 sequence (P14780 whole entry, the tested form may be a part): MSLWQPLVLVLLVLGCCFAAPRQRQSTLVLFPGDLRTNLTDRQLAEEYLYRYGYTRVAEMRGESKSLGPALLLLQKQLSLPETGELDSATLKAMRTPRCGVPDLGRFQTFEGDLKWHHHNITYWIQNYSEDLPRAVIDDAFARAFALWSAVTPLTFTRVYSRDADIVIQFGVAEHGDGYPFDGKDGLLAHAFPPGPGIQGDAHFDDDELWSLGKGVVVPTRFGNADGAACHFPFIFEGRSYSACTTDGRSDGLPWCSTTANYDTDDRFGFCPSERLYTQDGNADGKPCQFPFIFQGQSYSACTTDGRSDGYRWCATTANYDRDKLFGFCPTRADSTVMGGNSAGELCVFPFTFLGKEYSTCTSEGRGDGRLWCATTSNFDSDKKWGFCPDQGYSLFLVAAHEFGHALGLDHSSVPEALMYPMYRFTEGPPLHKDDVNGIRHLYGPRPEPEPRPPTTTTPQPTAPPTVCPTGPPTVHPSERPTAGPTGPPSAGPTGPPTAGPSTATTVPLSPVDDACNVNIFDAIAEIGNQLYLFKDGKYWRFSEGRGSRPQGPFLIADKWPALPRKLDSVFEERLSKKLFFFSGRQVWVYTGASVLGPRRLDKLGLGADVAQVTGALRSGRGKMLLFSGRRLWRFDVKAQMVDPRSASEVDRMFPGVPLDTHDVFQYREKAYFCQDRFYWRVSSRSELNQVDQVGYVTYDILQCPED

Assay [2] concerns the target T2, Stromelysin-1 (Homo sapiens, UniProt P08254). As to the kind of experiment: Inhibition of human recombinant MMP3 catalytic domain incubated for 20 mins by fluorimetric assay. The essentials: as §1
Assay [3] has as its target T2, Stromelysin-1. As to the kind of experiment: Inhibition of human recombinant MMP3 catalytic domain at 10 uM incubated for 20 mins by fluorimetric assay. The essentials: as §1
The target in assay [4] is T1, Matrix metalloproteinase-9. As to the kind of experiment: Inhibition of human recombinant MMP9 catalytic domain at 10 uM incubated for 20 mins by fluorimetric assay. The essentials: as §1
The target in assay [5] is T3, Interstitial collagenase (Homo sapiens) (UniProt P03956).
T3 sequence (whole entry): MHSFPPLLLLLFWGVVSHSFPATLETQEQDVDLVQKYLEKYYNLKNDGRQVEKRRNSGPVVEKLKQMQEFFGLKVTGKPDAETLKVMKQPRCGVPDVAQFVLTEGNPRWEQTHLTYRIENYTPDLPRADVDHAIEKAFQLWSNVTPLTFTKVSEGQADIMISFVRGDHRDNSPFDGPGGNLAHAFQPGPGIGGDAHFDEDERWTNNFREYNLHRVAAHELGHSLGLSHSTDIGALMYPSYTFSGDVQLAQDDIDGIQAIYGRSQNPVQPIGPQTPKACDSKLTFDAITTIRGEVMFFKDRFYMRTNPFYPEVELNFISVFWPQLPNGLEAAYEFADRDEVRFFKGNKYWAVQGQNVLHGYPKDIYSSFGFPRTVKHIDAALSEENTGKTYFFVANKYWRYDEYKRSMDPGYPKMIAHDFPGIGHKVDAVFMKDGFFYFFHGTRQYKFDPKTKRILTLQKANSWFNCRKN
As to the kind of experiment: Inhibition of human recombinant MMP1 catalytic domain at 10 uM incubated for 20 mins by fluorimetric assay. The procedure, abridged: as §1

The target in the next assay is T4, Interstitial collagenase (Homo sapiens, UniProt P03956).
T4 sequence (P03956 whole entry): T3 sequence (whole entry)
The assay is described as follows: Inhibition of human recombinant MMP1 catalytic domain incubated for 20 mins by fluorimetric assay. The procedure, abridged:
as §1

Assay [6] deals with T5, 72 kDa type IV collagenase (Homo sapiens, UniProt P08253). As to the kind of experiment: Inhibition of human recombinant MMP2 catalytic domain at 10 uM incubated for 20 mins by fluorimetric assay. The essentials:
as §1
Target sequence in this assay (P08253 110-660 limits assumed): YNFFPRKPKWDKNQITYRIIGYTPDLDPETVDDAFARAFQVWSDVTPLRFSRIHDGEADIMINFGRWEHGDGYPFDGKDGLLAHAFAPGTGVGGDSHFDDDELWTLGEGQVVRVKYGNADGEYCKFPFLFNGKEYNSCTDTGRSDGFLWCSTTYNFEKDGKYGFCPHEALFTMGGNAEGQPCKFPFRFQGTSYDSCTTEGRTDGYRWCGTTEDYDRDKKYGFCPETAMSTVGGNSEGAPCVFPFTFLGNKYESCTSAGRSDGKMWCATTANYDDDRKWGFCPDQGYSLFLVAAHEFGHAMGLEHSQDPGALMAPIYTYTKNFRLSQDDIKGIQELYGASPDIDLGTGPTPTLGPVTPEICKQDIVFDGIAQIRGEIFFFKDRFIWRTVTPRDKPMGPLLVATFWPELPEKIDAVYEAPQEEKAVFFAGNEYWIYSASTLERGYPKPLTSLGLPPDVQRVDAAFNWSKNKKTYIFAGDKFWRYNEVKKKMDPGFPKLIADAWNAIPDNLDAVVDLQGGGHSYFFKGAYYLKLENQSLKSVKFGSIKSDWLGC

In assay [7] the target is T5, 72 kDa type IV collagenase. As to the kind of experiment: Inhibition of human recombinant MMP2 catalytic domain incubated for 20 mins by fluorimetric assay. The procedure, abridged:
as §1
Target sequence in this assay (P08253 whole entry, the tested form may be a part): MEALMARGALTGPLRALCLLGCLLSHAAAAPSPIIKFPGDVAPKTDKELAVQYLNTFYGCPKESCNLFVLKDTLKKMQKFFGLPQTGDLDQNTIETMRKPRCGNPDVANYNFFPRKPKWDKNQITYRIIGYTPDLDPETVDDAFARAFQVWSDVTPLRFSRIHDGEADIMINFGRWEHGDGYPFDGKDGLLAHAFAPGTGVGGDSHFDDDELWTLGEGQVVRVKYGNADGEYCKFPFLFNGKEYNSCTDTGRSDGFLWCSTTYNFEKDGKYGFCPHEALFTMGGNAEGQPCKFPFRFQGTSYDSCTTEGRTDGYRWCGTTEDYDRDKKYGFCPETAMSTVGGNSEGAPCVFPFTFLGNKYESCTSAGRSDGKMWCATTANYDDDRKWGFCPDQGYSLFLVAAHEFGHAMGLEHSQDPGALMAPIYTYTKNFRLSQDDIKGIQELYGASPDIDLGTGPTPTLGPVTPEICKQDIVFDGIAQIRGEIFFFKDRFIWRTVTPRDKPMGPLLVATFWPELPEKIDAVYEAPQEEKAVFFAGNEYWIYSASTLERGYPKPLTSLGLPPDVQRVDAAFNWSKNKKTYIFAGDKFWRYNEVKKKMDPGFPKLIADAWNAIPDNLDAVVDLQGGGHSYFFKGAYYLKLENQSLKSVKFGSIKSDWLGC

Assay [8] concerns the target T6, Macrophage metalloelastase (Homo sapiens, UniProt P39900). As to the kind of experiment: Inhibition of human recombinant MMP12 catalytic domain incubated for 20 mins by fluorimetric assay. The procedure, abridged:
as §1

Assay [9] concerns the target T7, Collagenase 3 (Homo sapiens, UniProt P45452). As to the kind of experiment: Inhibition of human recombinant MMP13 catalytic domain at 10 uM incubated for 20 mins by fluorimetric assay. The essentials:
as §1

Assay [10] concerns the target T6, Macrophage metalloelastase. The assay is described as follows: Inhibition of human recombinant MMP12 catalytic domain at 10 uM incubated for 20 mins by fluorimetric assay. The procedure, abridged:
as §1

Assay [11] deals with T7, Collagenase 3. As to the kind of experiment: Inhibition of human recombinant MMP13 catalytic domain incubated for 20 mins by fluorimetric assay. The essentials: as §1

T6 sequence (P39900 whole entry, the tested form may be a part): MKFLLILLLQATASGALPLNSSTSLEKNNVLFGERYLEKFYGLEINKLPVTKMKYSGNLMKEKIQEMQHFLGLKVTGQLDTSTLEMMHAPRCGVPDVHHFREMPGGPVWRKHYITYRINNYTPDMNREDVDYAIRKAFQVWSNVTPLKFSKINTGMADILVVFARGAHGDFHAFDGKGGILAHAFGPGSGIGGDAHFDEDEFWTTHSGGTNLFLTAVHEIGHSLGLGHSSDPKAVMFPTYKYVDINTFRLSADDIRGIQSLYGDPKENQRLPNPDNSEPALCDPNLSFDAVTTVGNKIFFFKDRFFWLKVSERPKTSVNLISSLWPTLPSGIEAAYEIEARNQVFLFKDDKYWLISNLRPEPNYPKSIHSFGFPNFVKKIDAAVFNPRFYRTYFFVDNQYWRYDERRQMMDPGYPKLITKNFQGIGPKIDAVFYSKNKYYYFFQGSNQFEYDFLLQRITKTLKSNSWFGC
T2 sequence (P08254 whole entry, the tested form may be a part): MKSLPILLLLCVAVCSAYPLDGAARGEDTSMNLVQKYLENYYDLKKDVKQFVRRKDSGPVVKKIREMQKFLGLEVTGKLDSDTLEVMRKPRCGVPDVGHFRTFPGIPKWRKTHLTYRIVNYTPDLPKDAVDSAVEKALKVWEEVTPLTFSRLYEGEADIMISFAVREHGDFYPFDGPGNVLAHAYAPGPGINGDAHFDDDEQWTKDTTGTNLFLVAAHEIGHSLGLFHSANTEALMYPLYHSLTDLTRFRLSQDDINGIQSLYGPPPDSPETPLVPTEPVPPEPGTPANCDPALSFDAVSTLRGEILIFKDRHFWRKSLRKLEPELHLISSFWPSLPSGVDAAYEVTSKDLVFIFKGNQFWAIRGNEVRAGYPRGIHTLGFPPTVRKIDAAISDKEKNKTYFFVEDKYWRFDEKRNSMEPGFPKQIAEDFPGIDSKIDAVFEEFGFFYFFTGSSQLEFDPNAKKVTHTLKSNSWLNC

As a reminder, the IC50 is the point on the concentration scale where inhibition reaches its midpoint. A word on the inhibition: it is how much of the control response was suppressed. As to `COc1ccc(S(=O)(=O)N2CC(C)(C)CN(S(=O)(=O)c3ccc(OC)cc3)C2C(=O)NO)cc1`, the IC50 in assay [1] is 0.0018 µM; at Stromelysin-1 [2] it was 0.0286 µM. Further, the inhibition (on Stromelysin-1 [3]; in [4]) was over 30% in each case.

For the compound `O=c1c2cc(O)c(O)cc2oc2cc(O)cc(O)c12`, the inhibition in [5] was over 30%. The IC50 on Interstitial collagenase was 11.4 µM.

For the compound `COC(=O)C1(O)CC(O)C(O)C(OC(=O)/C=C/c2ccc(O)c(O)c2)C1` (stereo not given), the inhibition (in [6]; on Stromelysin-1 [3]) was over 30% each time. In addition, the IC50 at Stromelysin-1 [2] was 58.8 µM; in [7], 64.2 µM.

In the case of `O=C1CCC(O)(CCOC(=O)/C=C/c2ccc(O)c(O)c2)CC1`, in assay [1], the IC50 is 12.5 µM. Further, in assay [4], the inhibition is over 30%.

Take `CCCCOC(=O)[C@H]1c2c(/C=C/C(=O)O[C@H](Cc3ccc(O)c(O)c3)C(=O)O)ccc(O)c2O[C@@H]1c1ccc(O)c(O)c1`: the IC50 in assay [8] was determined as 1.79 µM; in assay [1], 3.46 µM; at Stromelysin-1 [2], 14.8 µM; in assay [7], 15.5 µM; at Collagenase 3 [11] it was 24.5 µM; at Interstitial collagenase, 3.25 µM. The inhibition (on Collagenase 3 [9]; in assay [10]; in [6]; at Stromelysin-1 [3]; in [4]; in [5]) was over 30% throughout.

For the compound `O=C1c2c(O)cc(O)cc2O[C@H](c2cc(O)c(O)c(O)c2)[C@@H]1O`, the IC50 in assay [8] is 1.74 µM; in assay [1] it was 28.8 µM; at Stromelysin-1 [2], 20.3 µM; in [7], 11.9 µM; on Collagenase 3 [11], 9.33 µM. In addition, the inhibition (at Collagenase 3 [9]; in [10]; in [6]; on Stromelysin-1 [3]; in assay [4]) was over 30% each time.

On to `COc1cc(C(O)C(CO)Oc2ccc(/C=C\CO)cc2OC)ccc1O` (stereo not given), for which, in assay [1], the IC50 came out at 9.91 µM. Further, the inhibition in assay [4] was over 30%.

For `C[C@]12CCC[C@@](C)(C(=O)O)[C@@H]1CCC1=CC(=O)CC[C@@H]12`, in assay [6], the inhibition was over 30%. Besides, the IC50 in [7] is 33.3 µM.

Regarding `CC(C)CC(=O)OC(C(=O)O)C(C)C` (stereo not given), the inhibition (at Collagenase 3 [9]; in assay [6]; on Stromelysin-1 [3]; in assay [4]; in [5]) was over 30% in each case. Also, the IC50 in assay [1] worked out at 14.3 µM; at Stromelysin-1 [2], 38.2 µM; in assay [7], 23.3 µM; at Collagenase 3 [11], 42.5 µM; on Interstitial collagenase, 10.6 µM.

For `CNC(=O)C(CCc1ccccc1)NC(=O)C(CC(=O)NO)CC(C)C` (stereo not given), the IC50 worked out at 0.0082 µM in [8], 0.0036 µM in assay [7], 0.0064 µM on Collagenase 3 [11] and 0.0041 µM at Interstitial collagenase. Besides, the inhibition (on Collagenase 3 [9]; in assay [10]; in assay [6]; in [5]) was over 30% throughout.

Take `O=C1c2c(O)cc(O)cc2O[C@H](c2ccc(O)c(O)c2)[C@H]1O`: the inhibition (on Collagenase 3 [9]; in assay [10]; in assay [6]; at Stromelysin-1 [3]; in [4]) was over 30% each time.

In the case of `COc1cc(C[C@@H](CO)[C@H](CO)Cc2ccc(O)c(OC)c2)ccc1O` [(+)-SECOISOLARICIRESINOL], the inhibition in [5] is over 30%. The IC50 at Interstitial collagenase worked out at 50.1 µM.

For the compound `O=C1c2c(O)cc(O)cc2O[C@]2(c3ccc(O)cc3)Oc3cc(O)c4c(c3[C@@]12O)O[C@H](c1ccc(O)cc1)CC4` [DAPHNODORIN F], the inhibition (on Collagenase 3 [9]; in assay [6]; on Stromelysin-1 [3]; in assay [4]) was over 30% each time. The IC50 in assay [1] stood at 21.2 µM; on Stromelysin-1 [2], 22.3 µM; in assay [7], 23.3 µM; at Collagenase 3 [11], 13.2 µM.

As to `O=C(c1c(O)cc(O)cc1O)C1c2c(cc(O)c3c2O[C@H](c2ccc(O)cc2)[C@@H](O)C3)OC1c1ccc(O)cc1` (stereo not given in full) [DIHYDRODAPHNODORIN B], the inhibition (at Collagenase 3 [9]; in assay [6]; at Stromelysin-1 [3]; in assay [4]) was over 30% throughout. Besides, the IC50 in assay [1] turned out to be 10.2 µM; at Stromelysin-1 [2] it was 25.6 µM; in assay [7] it was 14.1 µM; at Collagenase 3 [11], 43.5 µM.

As to `C[C@@H]1O[C@@H](O[C@@H]2[C@@H](O)[C@H](OCCc3ccc(O)c(O)c3)O[C@H](COC(=O)/C=C/c3ccc(O)c(O)c3)[C@H]2O)[C@H](O)[C@H](O)[C@H]1O` [ISOACTEOSIDE], the IC50 worked out at 8.22 µM in assay [8]; 14.3 µM in [1]; 91.4 µM on Stromelysin-1 [2]; 8.96 µM in assay [7]; 11.1 µM at Collagenase 3 [11]. Also, the inhibition (at Collagenase 3 [9]; in assay [10]; in assay [6]; at Stromelysin-1 [3]; in assay [4]) was over 30% throughout.

As for `O=c1cc(-c2ccc(O)c(O)c2)oc2cc(O)cc(O)c12` [LUTEOLIN], the IC50 is 0.98 µM in [8]; 5.62 µM in assay [1]; 16.2 µM on Stromelysin-1 [2]; 3.61 µM in [7]; 10 µM at Collagenase 3 [11]. For the same compound, the inhibition (at Collagenase 3 [9]; in [10]; in [6]; on Stromelysin-1 [3]; in assay [4]) was over 30% throughout.

For `COC(=O)C1(O)CC(OC(=O)/C=C/c2ccc(O)c(O)c2)C(O)C(OC(=O)/C=C/c2ccc(O)c(O)c2)C1` (stereo not given) [MACRATHOIN F], the IC50 in [8] came to 1.2 µM; in assay [1], 11.6 µM; at Stromelysin-1 [2] it was 10.4 µM; in [7], 3.88 µM; on Collagenase 3 [11], 7.62 µM; at Interstitial collagenase, 16.3 µM. For the same compound, the inhibition (on Collagenase 3 [9]; in assay [10]; in [6]; at Stromelysin-1 [3]; in assay [4]; in assay [5]) was over 30% each time.

`COC(=O)[C@@H](Cc1ccc(O)c(O)c1)OC(=O)/C=C/c1ccc(O)c(O)c1` [METHYL ROSMARINATE]: the IC50 in [8] was found to be 2.75 µM; in [1], 0.61 µM; on Stromelysin-1 [2] it was 28.3 µM; in assay [7], 3.58 µM; on Collagenase 3 [11] it was 29 µM; at Interstitial collagenase, 14.7 µM. Further, the inhibition (on Collagenase 3 [9]; in [10]; in [6]; on Stromelysin-1 [3]; in [4]; in [5]) was over 30% throughout.

`Oc1cc(O)cc(/C=C/c2ccc(O)cc2O)c1` [OXYRESVERATROL]: the inhibition in assay [6] was over 30%. Further, in assay [7], the IC50 was 27.6 µM.

For the compound `O=c1c(O)c(-c2ccc(O)c(O)c2)oc2cc(O)cc(O)c12` [QUERCETIN], the IC50 turned out to be 10.2 µM in assay [8]; 1.61 µM in assay [1]; 5.57 µM at Stromelysin-1 [2]; 6.68 µM in assay [7]; 8.46 µM on Collagenase 3 [11]. The inhibition (at Collagenase 3 [9]; in assay [10]; in assay [6]; at Stromelysin-1 [3]; in [4]) was over 30% in each case.

These data come from ChEMBL document CHEMBL2046344, “Natural products as a gold mine for selective matrix metalloproteinases inhibitors” (Bioorg Med Chem, 2012).
